For assay [1], the target named is 5-hydroxytryptamine receptor 2A (Homo sapiens) (UniProt P28223). The assay is described as follows: Antagonist activity at human 5-HT2A receptor expressed in HEK293 cells assessed as inhibition of serotonin-induced receptor activation preincubated for 15 mins followed by serotonin addition and measured after 1 hr by TGFalpha shedding assay. The class given is functional, cell-based. The method, boiled down:
(§1)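 HEK293 cells were co-transfected with the receptor construct and alkaline phosphatase-tagged TGFα, then seeded in HBSS. Cells were pretreated 15 min with compound (0.1 nM–30 µM final), then given serotonin at final 1 µM (5-HT2A) or 0.1 µM (5-HT2B, 5-HT2C) for 1 h at 37 °C. Kb came from IC50 via the modified Gaddum equation.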

Assay [2] has as its target 5-hydroxytryptamine receptor 2B (Homo sapiens) (UniProt P41595). The experiment in a line: Antagonist activity at human 5-HT2B receptor expressed in HEK293 cells assessed as inhibition of serotonin-induced receptor activation preincubated for 15 mins followed by serotonin addition and measured after 1 hr by TGFalpha shedding assay. In kind it is functional, cell-based. Summed up: as §1

Assay [3] has as its target T1, 5-hydroxytryptamine receptor 2C (Homo sapiens) (UniProt P28335).
T1 sequence (whole entry): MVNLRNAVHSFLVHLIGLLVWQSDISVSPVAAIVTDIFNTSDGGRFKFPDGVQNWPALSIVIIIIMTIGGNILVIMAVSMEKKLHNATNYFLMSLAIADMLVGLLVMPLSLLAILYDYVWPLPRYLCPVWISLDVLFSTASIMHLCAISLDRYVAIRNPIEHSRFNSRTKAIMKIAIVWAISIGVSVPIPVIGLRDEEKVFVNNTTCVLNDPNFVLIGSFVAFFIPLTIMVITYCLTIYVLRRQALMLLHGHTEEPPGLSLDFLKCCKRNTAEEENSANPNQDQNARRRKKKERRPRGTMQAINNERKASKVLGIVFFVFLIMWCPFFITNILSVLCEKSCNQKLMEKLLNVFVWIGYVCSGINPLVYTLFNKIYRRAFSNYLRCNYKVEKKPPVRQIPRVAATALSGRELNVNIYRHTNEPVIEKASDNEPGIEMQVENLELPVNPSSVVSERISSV
The experiment in a line: Antagonist activity at human 5-HT2C receptor expressed in HEK293 cells assessed as inhibition of serotonin-induced receptor activation preincubated for 15 mins followed by serotonin addition and measured after 1 hr by TGFalpha shedding assay. In kind it is functional, cell-based. The method, boiled down:
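HEK293 cells were co-transfected with the receptor construct and alkaline phosphatase-tagged TGFα, then seeded in HBSS. Cells were pretreated 15 min with compound (0.1 nM–30 µM final), then given serotonin at final 1 µM (5-HT2A) or 0.1 µM (5-HT2B, 5-HT2C) for 1 h at 37 °C. Readout was supernatant/total AP activity (p-nitrophenol, 405 nm), normalised to maximal agonist response, in triplicate. Kb came from IC50 via the modified Gaddum equation.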

Assay [4] is filed under the species Homo sapiens. The assay is described as follows: Selectivity ratio of Kb for human 5-HT2B receptor to Kb for human 5-HT2A receptor. The method, boiled down: (§2)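 Ratio of the Kb at receptor Y to the Kb at receptor X. Each Kb came from TGFα-shedding antagonist curves in transfected HEK293 cells, converted from IC50 with the modified Gaddum equation IC50/([A]/EC50 − 1).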

In assay [5] the target is Serotonin 2 receptors; 5-HT2a & 5-HT2c (Homo sapiens) (UniProt P28223+P28335). The assay is described as follows: Selectivity ratio of Kb for human 5-HT2C receptor to Kb for human 5-HT2A receptor. The method, boiled down: as §2
The species named for assay [6] is Homo sapiens. The experiment in a line: Selectivity ratio of Kb for human 5-HT2B receptor to Kb for human 5-HT2C receptor. Summed up: as §2
The species entered for assay [7] is Homo sapiens. The assay is described as follows: Selectivity ratio of Kb for human adrenergic alpha1B receptor to Kb for human adrenergic alpha1A receptor. Summed up: as §2
The species entered for assay [8] is Homo sapiens. The assay is described as follows: Selectivity ratio of Kb for human adrenergic alpha1D receptor to Kb for human adrenergic alpha1A receptor. The method, boiled down:
as §2

Assay [9] is filed under the species Homo sapiens. The assay is described as follows: Selectivity ratio of Kb for human adrenergic alpha1D receptor to Kb for human adrenergic alpha1B receptor. The method, boiled down:
as §2

Assay [10] is filed under the species Homo sapiens. The experiment in a line: Selectivity ratio of Kb for human adrenergic alpha1A receptor to Kb for human 5-HT2A receptor. The method, boiled down: as §2
In assay [11] the target is T2, Alpha-1A adrenergic receptor (Homo sapiens) (UniProt P35348).
T2 sequence (whole entry): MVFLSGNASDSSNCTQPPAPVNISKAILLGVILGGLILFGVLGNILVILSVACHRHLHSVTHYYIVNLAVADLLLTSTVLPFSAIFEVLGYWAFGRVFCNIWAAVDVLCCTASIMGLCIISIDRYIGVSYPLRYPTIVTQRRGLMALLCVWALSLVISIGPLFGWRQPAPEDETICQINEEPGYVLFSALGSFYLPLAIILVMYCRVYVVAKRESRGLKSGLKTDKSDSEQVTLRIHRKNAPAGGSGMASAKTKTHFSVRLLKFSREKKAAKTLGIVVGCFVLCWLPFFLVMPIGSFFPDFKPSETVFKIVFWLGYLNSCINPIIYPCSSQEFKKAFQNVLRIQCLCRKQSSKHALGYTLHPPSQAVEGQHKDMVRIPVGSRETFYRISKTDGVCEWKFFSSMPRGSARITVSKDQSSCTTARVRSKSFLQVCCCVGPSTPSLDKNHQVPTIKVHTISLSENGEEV
The assay is described as follows: Antagonist activity at human adrenergic alpha1A receptor expressed in HEK293 cells assessed as inhibition of noradrenaline-induced receptor activation preincubated for 15 mins followed by noradrenaline addition and measured after 1 hr by TGFalpha shedding assay.

Assay [12] has as its target T3, Alpha-1B adrenergic receptor (Homo sapiens) (UniProt P35368).
T3 sequence (whole entry): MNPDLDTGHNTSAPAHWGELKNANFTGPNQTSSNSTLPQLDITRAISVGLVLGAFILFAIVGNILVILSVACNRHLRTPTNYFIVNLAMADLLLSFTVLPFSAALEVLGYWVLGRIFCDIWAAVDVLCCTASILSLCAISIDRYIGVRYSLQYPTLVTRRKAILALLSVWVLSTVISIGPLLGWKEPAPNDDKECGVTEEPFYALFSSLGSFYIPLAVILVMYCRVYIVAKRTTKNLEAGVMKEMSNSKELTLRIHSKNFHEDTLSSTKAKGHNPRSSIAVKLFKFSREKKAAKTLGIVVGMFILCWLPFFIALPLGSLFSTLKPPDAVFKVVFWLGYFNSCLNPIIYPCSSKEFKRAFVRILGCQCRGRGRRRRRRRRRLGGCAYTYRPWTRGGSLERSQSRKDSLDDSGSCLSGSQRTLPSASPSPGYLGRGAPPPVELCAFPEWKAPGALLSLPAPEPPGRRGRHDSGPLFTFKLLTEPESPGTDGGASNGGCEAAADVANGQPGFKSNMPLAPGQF
The assay is described as follows: Antagonist activity at human adrenergic alpha1B receptor expressed in HEK293 cells assessed as inhibition of noradrenaline-induced receptor activation preincubated for 15 mins followed by noradrenaline addition and measured after 1 hr by TGFalpha shedding assay.

In assay [13] the target is T4, Alpha-1D adrenergic receptor (Homo sapiens) (UniProt P25100).
T4 sequence (whole entry): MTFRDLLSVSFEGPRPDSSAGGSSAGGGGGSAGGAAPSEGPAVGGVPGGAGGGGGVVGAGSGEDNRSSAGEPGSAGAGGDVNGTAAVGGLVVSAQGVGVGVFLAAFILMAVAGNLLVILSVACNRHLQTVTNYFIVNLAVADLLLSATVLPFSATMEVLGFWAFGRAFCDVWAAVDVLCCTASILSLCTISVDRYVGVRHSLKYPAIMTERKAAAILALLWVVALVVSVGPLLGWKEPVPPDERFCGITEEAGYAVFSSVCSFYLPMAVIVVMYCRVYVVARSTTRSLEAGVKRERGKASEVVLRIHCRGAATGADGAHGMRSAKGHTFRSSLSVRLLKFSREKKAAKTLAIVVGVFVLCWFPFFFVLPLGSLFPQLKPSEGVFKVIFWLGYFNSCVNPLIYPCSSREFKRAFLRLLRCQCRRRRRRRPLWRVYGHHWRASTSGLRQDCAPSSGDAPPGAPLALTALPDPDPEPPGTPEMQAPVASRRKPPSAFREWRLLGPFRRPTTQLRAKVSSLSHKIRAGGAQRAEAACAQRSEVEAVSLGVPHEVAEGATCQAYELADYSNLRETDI
The experiment in a line: Antagonist activity at human adrenergic alpha1D receptor expressed in HEK293 cells assessed as inhibition of noradrenaline-induced receptor activation preincubated for 15 mins followed by noradrenaline addition and measured after 1 hr by TGFalpha shedding assay.

For assay [14], the species on record is Homo sapiens. The experiment in a line: Selectivity ratio of Kb for human adrenergic alpha1B receptor to Kb for human 5-HT2A receptor. Summed up:
as §2

For assay [15], the species on record is Homo sapiens. The experiment in a line: Selectivity ratio of Kb for human adrenergic alpha1D receptor to Kb for human 5-HT2A receptor. The method, boiled down:
as §2

The species named for assay [16] is Homo sapiens. The assay is described as follows: Selectivity ratio of Kb for human adrenergic alpha1A receptor to Kb for human 5-HT2C receptor. Summed up:
as §2

The species entered for assay [17] is Homo sapiens. The experiment in a line: Selectivity ratio of Kb for human adrenergic alpha1B receptor to Kb for human 5-HT2C receptor. The method, boiled down: as §2
Assay [18] is filed under the species Homo sapiens. The assay is described as follows: Selectivity ratio of Kb for human adrenergic alpha1D receptor to Kb for human 5-HT2C receptor. The method, boiled down: as §2
Assay [19] has as its target T5, Alpha-1A adrenergic receptor (Homo sapiens, UniProt P35348).
T5 sequence (P35348 whole entry): T2 sequence (whole entry)
The experiment in a line: Displacement of [125I]-HEAT from human adrenergic alpha1A receptor expressed in rat-1 cells. In kind it is cell-based. (In general: Loss of bound radioactivity is the signal in a displacement assay; it reports binding, not function.)

In assay [20] the target is T6, Alpha-1B adrenergic receptor (Homo sapiens, UniProt P35368).
T6 sequence (P35368 whole entry): T3 sequence (whole entry)
The experiment in a line: Displacement of [125I]-HEAT from human adrenergic alpha1B receptor expressed in rat-1 cells. In kind it is cell-based.

For assay [21], the target named is T7, Alpha-1D adrenergic receptor (Homo sapiens, UniProt P25100).
T7 sequence (P25100 whole entry): T4 sequence (whole entry)
The assay is described as follows: Displacement of [125I]-HEAT from human adrenergic alpha1D receptor expressed in rat-1 cells. In kind it is cell-based.

The term Kb denotes the equilibrium dissociation constant of an antagonist, usually derived from a functional assay. As usually defined, the pKb is −log10 of the Kb, conventionally taken in molar units. As a reminder, the Ki is the equilibrium dissociation constant of an inhibitor or competing ligand from its target.

5-hydroxytryptamine receptor 2A (Homo sapiens), sequence (P28223 whole entry): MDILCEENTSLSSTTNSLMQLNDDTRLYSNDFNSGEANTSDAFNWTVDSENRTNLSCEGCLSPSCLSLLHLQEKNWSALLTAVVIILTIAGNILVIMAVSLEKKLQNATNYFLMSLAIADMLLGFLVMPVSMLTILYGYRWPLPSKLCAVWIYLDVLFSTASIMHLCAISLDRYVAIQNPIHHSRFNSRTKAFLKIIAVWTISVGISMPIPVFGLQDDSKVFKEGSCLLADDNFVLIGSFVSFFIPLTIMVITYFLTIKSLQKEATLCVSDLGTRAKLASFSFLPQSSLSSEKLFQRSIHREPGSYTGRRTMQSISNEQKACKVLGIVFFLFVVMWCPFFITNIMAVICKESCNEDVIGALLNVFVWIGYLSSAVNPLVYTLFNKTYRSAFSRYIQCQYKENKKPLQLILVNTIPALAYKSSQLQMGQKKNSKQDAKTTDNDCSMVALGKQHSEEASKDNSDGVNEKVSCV
Serotonin 2 receptors; 5-HT2a & 5-HT2c (Homo sapiens), sequence (P28223 whole entry, looked up, one chain of several): as the sequence (P28223 whole entry) above
5-hydroxytryptamine receptor 2B (Homo sapiens), sequence (P41595 whole entry): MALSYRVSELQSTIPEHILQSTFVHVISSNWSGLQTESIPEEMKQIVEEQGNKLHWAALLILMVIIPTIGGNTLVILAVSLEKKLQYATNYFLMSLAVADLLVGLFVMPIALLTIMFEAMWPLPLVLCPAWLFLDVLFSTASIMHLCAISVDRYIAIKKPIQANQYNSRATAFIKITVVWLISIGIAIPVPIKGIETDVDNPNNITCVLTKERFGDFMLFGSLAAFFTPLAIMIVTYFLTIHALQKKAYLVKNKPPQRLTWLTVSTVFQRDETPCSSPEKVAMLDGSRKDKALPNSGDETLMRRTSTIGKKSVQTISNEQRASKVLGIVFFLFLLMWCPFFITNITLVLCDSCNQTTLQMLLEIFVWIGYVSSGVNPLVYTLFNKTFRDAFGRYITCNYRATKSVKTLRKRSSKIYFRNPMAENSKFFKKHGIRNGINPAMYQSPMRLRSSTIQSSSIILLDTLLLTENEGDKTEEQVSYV

For the compound `CN1CCc2cc3c(c4c2[C@@H]1Cc1ccccc1-4)OCO3`, the Kb in assay [1] turned out to be 42.9 nM; in assay [2], 92.7 nM; in assay [3], 76.9 nM; in assay [11], 86 nM; in [12], 154 nM; in [13] it was 92.2 nM. In addition, the pKb was 7.06 to 7.37 in assay [1]; 7.03 in assay [2]; 7.12 in [3]; 6.62 to 7.07 in [11]; 6.81 in [12]; 7.04 in assay [13]. Moreover, the Selectivity ratio in assay [4] amounted to 2; in assay [5], 2; in assay [6], 1; in assay [7], 2; in [8], 1; in [9], 0.6. Further, the Selectivity ratio in assay [10] came out at 3.

Consider `COc1cc2c3c(c1OC)-c1ccccc1C[C@@H]3N(C)CC2`, for which the Kb in assay [1] was 84.3 nM; in [2] it was 41.7 nM; in assay [3] it was 30.9 nM; in assay [11], 67.1 nM; in [12], 316 nM; in assay [13] it was 116 nM. Also, the pKb in assay [1] is 6.85 to 7.07; in assay [2] it was 7.38; in assay [3], 7.51; in assay [11], 6.91 to 7.17; in [12], 6.5; in assay [13], 6.94. In addition, the Selectivity ratio in assay [4] was found to be 0.5; in [5] it was 0.4; in [6] it was 1; in assay [7], 5; in assay [8], 2; in assay [9] it was 0.4. In addition, the Selectivity ratio in assay [10] came out at 1.

In the case of `CN1CCc2cc3c(c4c2[C@H]1Cc1ccccc1-4)OCO3`, the Kb in assay [1] worked out at 10.8 nM; in assay [2], 84 nM; in assay [3], 15.1 nM; in assay [11] it was 338 nM; in assay [12], 266 nM; in assay [13], 46 nM. Besides, the pKb in [1] was 7.88 to 7.97; in [2] it was 7.08; in assay [3] it was 7.82; in assay [11], 6.38 to 6.47; in assay [12], 6.57; in assay [13], 7.34. In addition, the Selectivity ratio turned out to be 8 in assay [4]; 1 in assay [5]; 6 in [6]; 0.8 in assay [7]; 0.1 in [8]; 0.2 in assay [9]. In addition, the Selectivity ratio in [10] was 32; in [14], 18 to 32; in assay [15] it was 3 to 4; in assay [16], 18 to 32; in assay [17] it was 18 to 32; in [18], 3 to 4. For the same compound, the Ki is 251 nM in assay [19], 3160 nM in [20] and 631 nM in [21].

With `COc1cc2c3c(c1OC)-c1ccccc1C[C@H]3N(C)CC2`, the Kb came out at 65.3 nM in [1]; 31 nM in assay [2]; 36.4 nM in assay [3]; 37.8 nM in assay [11]; 60.6 nM in [12]; 165 nM in [13]. In addition, the pKb was 7.18 to 7.26 in assay [1]; 7.51 in assay [2]; 7.44 in [3]; 7.31 to 7.42 in assay [11]; 7.22 in assay [12]; 6.78 in assay [13]. The Selectivity ratio amounted to 0.5 in [4]; 0.6 in assay [5]; 1 in assay [6]; 2 in assay [7]; 4 in [8]; 3 in assay [9]. The Selectivity ratio in assay [10] turned out to be 1.

(Values after ChEMBL document CHEMBL4257488, “Synthesis and evaluation of nuciferine and roemerine enantiomers as 5-HT2 and α1 receptor antagonists” (Medchemcomm, 2018).)
